Drawing on ChEMBL document CHEMBL1157638, “Fluorescent epigenetic small molecule induces expression of the tumor suppressor ras-association domain family 1A and inhibits human prostate xenograft” (J Med Chem, 2010), this text covers Activity and GI50 for five compounds.

The source made the active and inactive calls. The rule behind the calls is not given here.

Test [1] concerns the target DNA (cytosine-5)-methyltransferase 1 (Homo sapiens) (UniProt P26358). The experiment in a line: Inhibition of DNA methyltransferase activity in human PC3 cells at 15 uM after 3 days. The format is cell-based. The note with it: PC-3. Summed up: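 PC-3 cells in complete growth medium treated 3 days with compound, then harvested. Nuclear extracts prepared by kit protocol, and DNMT activity measured with a commercial DNMT activity kit against untreated cells. Mean of three independent experiments ± SEM.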

Test [2] relates to PC-3. The experiment in a line: Growth inhibition of human PC3 cells after 24 hrs by trypan blue exclusion method. The class given is functional. The note with it: PC-3, 24 h. Put shortly:
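PC-3 cells grown in phenol red-free IMEM with 10% FBS, 2 mM glutamine and penicillin/streptomycin at 37 °C, 5% CO2. Seeded in triplicate at 1.5 × 10⁴ cells/well. After 24 h, treated with DMSO vehicle or 1, 5, 15, 30 or 60 μM compound for 24 h. Cells trypsinized, stained with 0.4% trypan blue, and live and dead cells counted by hemocytometer. Mean ± SEM of three independent observations.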

For test [3], the system named is PC-3. In words: Decrease in DNA synthesis in human PC3 cells at 5 uM after 24 hrs by BrdU incorporation assay. The class given is functional, cell-based. Put shortly:
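PC-3 cells were seeded at 2 × 10⁴ cells/well and exposed to 5 μM compound or DMSO for 24 h. BrdU incorporation was read by chemiluminescent cell proliferation ELISA on a luminometer. Background without anti-BrdU-peroxidase was subtracted and values were normalized to untreated control. Values are mean ± SEM.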
Background: Uptake of a labelled nucleoside into DNA is a usual measure of proliferation.

Test [4] deals with PC-3. In words: Increase in RASSF1A gene expression in human PC3 cells at 15 uM after 3 days hrs by RT-PCR. The format is functional. Summed up:
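PC-3 cells incubated 3 days with compound, then RNA extracted with TRIzol. 500 ng total RNA reverse-transcribed with random hexamers. RASSF1A amplified with previously described primers and conditions. Products run on 1.5% agarose and stained with ethidium bromide. Bands quantified by densitometry against untreated cells, with RASSF1A re-expression from the reference alkaloid set to 100%.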

Test [5] concerns PC-3. The experiment in a line: […] in RASSF1A gene expression in human PC3 cells at 15 uM after 3 days hrs by RT-PCR. The class given is functional, cell-based.

Chain of DNA (cytosine-5)-methyltransferase 1 (Homo sapiens) (P26358 whole entry): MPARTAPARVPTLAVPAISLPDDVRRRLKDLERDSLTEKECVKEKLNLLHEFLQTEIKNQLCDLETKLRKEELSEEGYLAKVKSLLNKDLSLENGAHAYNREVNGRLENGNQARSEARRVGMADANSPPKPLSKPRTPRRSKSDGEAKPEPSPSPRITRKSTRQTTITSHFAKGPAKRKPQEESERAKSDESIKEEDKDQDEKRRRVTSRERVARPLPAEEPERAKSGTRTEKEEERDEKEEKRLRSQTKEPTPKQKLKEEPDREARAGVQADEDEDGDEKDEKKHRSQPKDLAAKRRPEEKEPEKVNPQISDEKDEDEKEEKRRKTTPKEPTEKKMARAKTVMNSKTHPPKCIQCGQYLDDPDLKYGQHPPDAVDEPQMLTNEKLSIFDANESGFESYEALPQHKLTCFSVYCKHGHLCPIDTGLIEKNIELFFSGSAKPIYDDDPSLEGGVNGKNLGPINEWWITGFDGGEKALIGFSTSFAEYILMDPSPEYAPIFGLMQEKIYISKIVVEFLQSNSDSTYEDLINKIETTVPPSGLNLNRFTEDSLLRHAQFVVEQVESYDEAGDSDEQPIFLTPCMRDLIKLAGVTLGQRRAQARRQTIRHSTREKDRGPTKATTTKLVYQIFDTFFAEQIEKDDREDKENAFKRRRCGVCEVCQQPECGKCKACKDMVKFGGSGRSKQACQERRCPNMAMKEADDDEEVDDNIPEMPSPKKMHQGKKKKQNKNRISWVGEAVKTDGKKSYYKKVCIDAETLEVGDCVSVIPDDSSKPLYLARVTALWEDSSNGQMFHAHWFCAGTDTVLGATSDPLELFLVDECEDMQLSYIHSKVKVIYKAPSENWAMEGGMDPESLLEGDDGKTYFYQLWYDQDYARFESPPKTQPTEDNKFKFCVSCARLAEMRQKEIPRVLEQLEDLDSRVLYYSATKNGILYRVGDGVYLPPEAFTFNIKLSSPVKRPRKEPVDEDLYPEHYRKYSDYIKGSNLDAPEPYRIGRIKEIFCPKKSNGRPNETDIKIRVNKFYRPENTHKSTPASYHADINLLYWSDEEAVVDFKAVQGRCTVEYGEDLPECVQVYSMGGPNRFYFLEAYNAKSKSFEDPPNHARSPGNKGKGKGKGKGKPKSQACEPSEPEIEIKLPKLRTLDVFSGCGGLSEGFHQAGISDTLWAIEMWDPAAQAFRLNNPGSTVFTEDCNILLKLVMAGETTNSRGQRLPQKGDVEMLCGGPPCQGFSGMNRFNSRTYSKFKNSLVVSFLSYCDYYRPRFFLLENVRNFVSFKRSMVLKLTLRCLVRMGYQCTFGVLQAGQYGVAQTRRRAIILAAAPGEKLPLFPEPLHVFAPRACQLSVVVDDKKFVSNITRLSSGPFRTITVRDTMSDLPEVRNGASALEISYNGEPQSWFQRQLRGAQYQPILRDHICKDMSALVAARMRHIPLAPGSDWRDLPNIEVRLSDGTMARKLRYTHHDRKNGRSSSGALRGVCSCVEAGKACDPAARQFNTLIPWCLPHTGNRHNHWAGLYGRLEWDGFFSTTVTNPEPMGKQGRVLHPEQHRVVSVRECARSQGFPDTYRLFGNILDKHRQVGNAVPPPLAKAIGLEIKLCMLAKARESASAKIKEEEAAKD

As usually defined, the GI50 is the concentration that inhibits growth by half. A high value points to less potent growth inhibition. Take `COc1ccc2c(c1)[nH]c1c(C)c(O)ccc12`: the result in test [1] was Active. In the test with PC-3 [2], this compound registered a 50% growth inhibitory concentration (GI50) of 18.7 µM.

As to `COc1ccc2c(c1)[nH]c1c(C)c(OCc3ccccc3)ccc12`, the outcome (in test [1]; in the test on PC-3 [3]) was Active. In addition, the 50% growth inhibitory concentration (GI50) in the test on PC-3 [2] was determined as 17.6 µM. Further, the Activity with PC-3 [4] stood at 50%.

With `COc1ccc2c(c1)[nH]c1cc(O)c(C)cc12`, the outcome (in test [1]; with PC-3 [3]) was Active. For the same compound, in the test on PC-3 [2], the GI50 stood at 15.3 µM.

Regarding `COc1ccc2c(c1)[nH]c1cc(OS(=O)(=O)c3cccc4c(N(C)C)cccc34)c(C)cc12`, the outcome with PC-3 [5] and in the test on PC-3 [4] was inactive. The compound also yielded a GI50 in the test with PC-3 [2] of 22.9 µM.

With `COc1ccc2c(c1)[nH]c1cc(OCc3ccccc3)c(C)cc12`, the outcome in the test with PC-3 [5] and in the test with PC-3 [4] was inactive. Also, in the test with PC-3 [2], the concentration for 50% growth inhibition (GI50) stood at 48.9 µM.
